H69AR growth 86K: proliferation blockers of H69AR lung cancer cells, primary screen, cell-based, human, 86K library | H69AR lung tumor viability, ATP luminescence, 72 h; stronger effect = lower value | viability, % at 10 µM | hit rate 6% among 85,000 | AID 598, 2007;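 active = viability at or below 40%; inactive = viability above 40%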;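 also: multidrug resistant small cell line overexpressing MRP-1 efflux transporter; 100% = mean luminescence of untreated control wells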
HUVEC prolif 384: inhibitors of HUVEC proliferation, primary screen, cell-based, 384-well | CellTiter-Glo luminescence, 72 h; stronger effect = lower value | viability, % at 10 µM (by protocol) | hit rate 1.1% among 86,000;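 active = viability at or below 30%; inactive = viability above 30%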;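 also: 100% = median luminescence of DMSO-only cell control wells on each plate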
HCT116 PTEN-null: growth suppression of PTEN-null HCT116, primary screen, cell-based, CellTiter-Glo. viability, % at 10 µM. HCT116 PTEN-null viability, 60 h; stronger effect = lower value. hit rate 1.2% among 140,000;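 active = viability at or below a set limit, 4 SD under the median of all tested compounds, cut at about 3.7% in these data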;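 also: PTEN knockout HCT116 line with beta catenin targeted HCT116 as companion control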
Lung fibro prol: antiproliferative effect on LL 47 fibroblasts – human, LL 47 cells, CellTiter-Glo luminescence, primary screen. LL 47 human lung fibroblast viability, ATP luminescence; stronger effect = lower value. viability, % at 10 µM. hit rate 1.1% among 85,000. AID 719, 2007;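 active = viability at or below 50% in the single dose screen; inactive = viability above 50%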;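 also: compound exposure lasted 72 h before the ATP readout; 100% = median luminescence of untreated cell-only wells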
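material = human LL 47 lung fibroblast cells | dosing = compounds added from tenfold dosing solution, 0.1% DMSO final | timing = overnight cell rest, 72 h compound treatment at 37 °C | measured by = CellTiter-Glo luminescence measuring cellular ATP | evaluation = % viability versus median cells-only luminescence | control set = cell-only wells, no compound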
HCT116 bCat-KO: primary screen for growth suppressors in beta-catenin knockout HCT116 cells (colon tumor, human) | hit rate 1.5% among 140,000 | viability, % at 10 µM | HCT116 beta-catenin knockout viability, CellTiter-Glo, 60 h; stronger effect = lower value;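 active = viability at or under a set limit, the compound median less 4 SD, cut at about 6% in these data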;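 also: 0% = Hyamine 1622 control at 20 µM and 100% = untreated cell control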
* hit, by the source's call; · = no result given. The full list was thinned out, with hits kept by preference.

SMILES | H69AR growth 86K | HUVEC prolif 384 | HCT116 PTEN-null | Lung fibro prol | HCT116 bCat-KO
FC(F)(F)c1nnc(-c2ccccc2)nc1Sc1ccc(Cl)cc1 | · | · | 84 | · | 87
C=C1C(O)C[C@H]2C(=C)CCC3[C@H](OC(=O)[C@]3(O)CO)[C@@H]12 (stereo not given in full) | · | · | 0.5* | · | 0.7*
COc1ccc(C2CC(c3cccc(OC)c3OC)n3nnnc3N2)cc1 (stereo not given) | 98 | 102 | 92 | 96 | 86
CC(C)c1ccc(/C=C(\c2nc3ccccc3[nH]2)S(=O)(=O)c2ccccc2)cc1 | · | · | 1.9* | · | 1.8*
Cc1cc(NC2CCCCC2)nc(NCc2ccccc2)n1 | · | · | 3.2* | · | 2.6*
Cc1[nH][nH]c(=O)c1C(c1c(C)[nH][nH]c1=O)c1cn(Cc2ccccc2Cl)c2ccccc12 | · | · | 15 | · | 24
O=C(COC(=O)c1ccccn1)NCc1ccccc1Cl | · | · | 88 | · | 87
Cc1noc2ncnc(Sc3ccccc3Cl)c12 | 2.0* | 18* | 8 | 68 | 7
Cc1cc(NC(=O)c2ccc3c(c2)OCCO3)no1 | 34* | 85 | 72 | 96 | 79
N=c1c(C(=O)NCc2ccc(F)cc2)cc2c(=O)n3ccccc3nc2n1Cc1ccco1 | · | · | 62 | · | 60
O=C1C(Cl)=C(N2CCCCC2)C(=O)C(Cl)=C1c1cnc(N2CCCCC2)s1 | 1.6* | 14* | 1.5* | 19* | 1.1*
COC(=O)C(C(=O)Nc1ccc(OC)cc1)C1CCCCCC1 (stereo not given) | 21* | 75 | 49 | 83 | 43
CCOC(=O)c1c(C)[nH]c(C(=O)OCC(=O)Nc2ccc(OCC)cc2)c1C | · | · | 98 | · | 90
Cc1ccccc1-c1cc2c(nn1)-c1ccccc1C2=O | 17* | 3.2* | 4 | 14* | 3.4*
CCOC(=O)Cc1c(Sc2ccccc2)c2ccccc2n1C | · | · | 83 | · | 79
O=C(Nc1cccc(Cl)c1)Nc1nnc(-c2ccncc2)s1 | · | · | 3.2* | · | 3.8*
CN(Cc1ccccc1)S(=O)(=O)c1ccc(S(=O)(=O)N2CCN(CCC#N)CC2)cc1 | 100 | 107 | · | 86 | ·
CCOC(=O)c1cnc(-n2nc(C)cc2C)nc1NNc1cc(-c2ccccc2)nc(C)n1 | · | · | 7 | · | 3.8*
OCCN1CCN(c2nc(-c3ccccc3)c3cc(Cl)ccc3n2)CC1 | 8.3* | 34 | 71 | 94 | 73
Cc1cc(C)n(-c2nc3c(c(=O)n(Cc4ccc(Cl)c(Cl)c4)c(=O)n3C)n2C)n1 | 38* | 69 | · | 91 | ·
CCOC(=O)C1=C(N)n2c(s/c(=C\c3cccnc3)c2=O)=C(C(=O)OCC)C1c1cccnc1 (stereo not given) | 54 | 92 | · | 96 | ·
CCCOC(=O)c1ccc(Oc2cn[nH]c2-c2ccc(OC)cc2O)cc1 | 42 | 8.5* | 47 | 80 | 47
c1ccc(-c2ccc(OCCOCCn3cncn3)cc2)cc1 | 101 | 106 | 77 | 101 | 72
CC(C)(C)SCCNC(=O)c1ccc(NS(C)(=O)=O)cc1 | 102 | 96 | 93 | 98 | 95
CCc1cc2c(C)cc(=O)oc2cc1OC(=O)C1CCCN1C(=O)OC(C)(C)C (stereo not given) | 83 | 99 | 89 | 98 | 94
SMILES | H69AR growth 86K | HUVEC prolif 384 | HCT116 PTEN-null | Lung fibro prol | HCT116 bCat-KO
Cc1ccc(S(=O)(=O)N2CCOCC2)cc1C(=O)OCC(=O)N1CCc2ccccc2C1 | 81 | 93 | 95 | 96 | 99
CCCCN(CC)c1nc(N)c2c(N)nc(OCC)cc2c1C#N | 34* | 80 | 75 | 82 | 72
Cc1ccccc1OCc1nnc(SCC(=O)Nc2ccc3c(c2)oc2ccccc23)n1C | 21* | 60 | 98 | 61 | 92
Cn1cc(C(=O)NCc2cccs2)c(=O)c2cc(S(=O)(=O)N3CCCC3)ccc21 | · | · | 89 | · | 90
CC1(C)OC(=O)N(c2ccccc2)C12C=Cc1cc(Br)ccc1O2 (stereo not given) | 18* | 100 | 52 | 91 | 66
Cc1ccc(NCC(=O)N/N=C\C(Br)=C\c2ccccc2)cc1 | 74 | 100 | 2.7* | 100 | 2.6*
O=C(Nc1ccc2nc(-c3ccc(Br)o3)[nH]c2c1)c1ccco1 | 51 | 69 | 93 | 114 | 104
Cc1cc(C)n(-c2nnc(C)c(=O)[nH]2)n1 | · | · | 88 | · | 98
CCCn1c(Nc2nc3ccccc3n2C)nc2ccccc21 | 3.1* | 3.0* | 2.0* | 102 | 2.2*
CCn1c(C)nc2cc(C(=O)n3cc(C(=O)c4ccccc4O)cn3)ccc21 | · | · | 98 | · | 105
CCOC(=O)/C(=C\c1cccnc1)C(=O)c1cc(C(C)=O)c(Nc2ccccc2)s1 | 1.8* | 4.1* | 2.2* | 19* | 2.2*
CC(=O)NC1(c2ccccc2)CCN(c2nc(C)cc(C)n2)CC1 | 100 | 109 | 100 | 89 | 98
COc1ccc(C2Nc3ccc4ccccc4c3-c3c2c(=O)oc2ccccc32)cc1 (stereo not given) | · | · | 1.5* | · | 3.2*
O=C(CN(Cc1ccccc1)C(=O)CSc1nnc(COc2ccccc2)o1)NC1CCCC1 | 73 | 94 | 71 | 97 | 70
Cc1ccc(-c2nc3ccccc3[nH]2)cc1NC(=O)c1ccco1 | · | 96 | 86 | 107 | 95
N#CC1=C(N)Oc2cc(O)ccc2C1c1ccncc1 (stereo not given) | 85 | 95 | 82 | 100 | 94
Cc1c(/C=C/C(=O)c2ccc(Cl)s2)cnn1C | 61 | 100 | 52 | 97 | 59
CCc1nn(C(C)C(=O)Nc2cccc(C)c2C)c(=O)c2cc3occc3n12 (stereo not given) | · | · | 61 | · | 69
O=c1[nH]c(=O)n([C@H]2C[C@H](O)[C@@H](CO)O2)cc1F | 15* | 62 | 36 | 80 | 45
Cn1c(SCC(=O)N/N=C/c2ccc([N+](=O)[O-])s2)nnc1-c1ccc(Cl)cc1 | · | · | 1.6* | · | 1.9*
COc1ccccc1Nc1nc(-c2sc(NC(=O)c3ccco3)nc2C)cs1 | · | · | 56 | · | 47
CC1CCC/C(=N\NC(=O)COc2ccccc2Cl)C1 (stereo not given) | · | · | 100 | · | 95
NC(=O)NCc1ccc(Cl)cc1 | · | · | 94 | · | 98
CC(=O)N1N=C(c2ccco2)CC1c1cccs1 (stereo not given) | · | · | 106 | · | 91
NC(=O)c1c(-c2ccc(Cl)cc2Cl)csc1NC(=O)Cc1ccccc1 | · | · | 62 | · | 56
CCc1nc2ccccc2c(C(=O)OCc2nnc(-c3ccccc3)o2)c1C | · | · | 66 | · | 69
O=c1cc(-c2c(F)c(F)c(F)c(F)c2F)oc2c(F)c(F)c(F)c(F)c12 | 1.0* | 1.6* | 1.5* | 17* | 1.6*
Cc1cccc2cc(CN(Cc3ccc(F)cc3)C(=O)N3CCOCC3)c(=O)[nH]c12 | 92 | 97 | 85 | 98 | 88
